# Measured values published in PubChem BioAssay AID651654 (Broad Institute, 2012).
# “And” between values parts separate entries of the source, which are not always exact repeats. Identical values can stand only once. In all, about 360,000 compounds went through this assay and about 740 (0.21%) were called active. This excerpt belongs to a sample that is enriched for actives. A number with no mark means an inactive call.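 The calls were made as follows: active = mean lysis activity across replicates of at least 80%, whatever share of replicates individually reach that level; inactive = mean lysis activity below 80%.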
# Assay: fungicidal lysis via adenylate kinase leakage – AK release luminescence, single concentration, primary screen (AID 651654)
# Conditions: C. neoformans lysis, 4 h, at 15 µM, active compounds read high, normalised: neutral wells 0, clomiphene wells 100
# Summary of the method: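 Material – log-phase Cryptococcus neoformans yeast cells · Input – 5 × 10^6 yeast cells/mL · Medium – fresh YPD growth medium · Doses – single compound concentration per well · Timing – static 4 h at 37 °C with compound, 1 h detection · Detection – adenylate kinase release luminescence · Read-out – signal increase indicating cell lysis · Control set – Clomiphene as positive lysis control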
row,Compound,lysis activity
1,O=C(C[C@@H]1C=C[C@@H](NC(=O)c2ccc3c(c2)OCO3)[C@H](CO)O1)NC1Cc2ccccc2C1,1.22%
2,C[C@H](CO)N1C[C@H](C)[C@H](CN(C)S(C)(=O)=O)Oc2ccc(NC(=O)Nc3ccc(F)cc3)cc2C1=O,0.358%
3,O=C(NCc1cccc(F)c1)[C@H]1[C@H](CO)[C@H]2Cn3c(cccc3=O)[C@@H]1N2,0.27%
4,COCC(=O)N(C)C[C@@H]1Oc2cc(C#CCC(C)C)ccc2S(=O)(=O)N([C@@H](C)CO)C[C@@H]1C,0.182%
5,C[C@@H](NC(=O)C[C@H]1CC[C@@H](NC(=O)Cc2ccccn2)[C@@H](CO)O1)c1ccccc1,105% (active)
6,COc1ccc(C2=Nc3ccccc3NC(=O)C2N(C(=O)c2cc3ccccc3[nH]2)c2ccccc2)cc1 (stereo not drawn),101% (active)
7,Cc1ccc(S(=O)(=O)N(C)C[C@@H]2Oc3ccc(NS(=O)(=O)c4c(C)noc4C)cc3CC(=O)N([C@H](C)CO)C[C@H]2C)cc1,1.73%
8,CO[C@@H]1CN(C)C(=O)c2cc(NC(=O)c3ccccc3)ccc2OC[C@@H](C)N(C(C)=O)C[C@@H]1C,-6.13%
9,C[C@H]1CN([C@@H](C)CO)C(=O)c2cc(NC(=O)Cn3cnnn3)ccc2O[C@H]1CN(C)Cc1ccc(C(=O)O)cc1,-7.7%
10,CO[C@@H](CN(C)C(=O)c1cnccn1)[C@@H](C)CN([C@@H](C)CO)S(=O)(=O)c1ccc(F)cc1,59.1%
11,COc1ccc(S(=O)(=O)N(C)C[C@@H]2Oc3ccc(NC(=O)Nc4c(C)noc4C)cc3C(=O)N([C@H](C)CO)C[C@@H]2C)cc1,-0.689% and -2.77%
12,CCCC#Cc1ccc2c(c1)O[C@@H](CN(C)C(=O)c1cccnc1)[C@H](C)CN([C@H](C)CO)S2(=O)=O,-4.36%
13,C[C@H](CO)N1C[C@H](C)[C@@H](CN(C)C)Oc2cc(C#Cc3ccccc3)ccc2S1(=O)=O,0.917%
14,CCNC(=O)C[C@@H]1CC[C@H]2[C@@H](COc3ccc(NC(=O)Cc4cccs4)cc3C(=O)N2C)O1,-1.39%
15,COc1ccccc1S(=O)(=O)N[C@@H]1CC[C@@H](CCn2cc(C3CCCCC3)nn2)O[C@H]1CO,18.5%
16,C[C@@H]1CN([C@@H](C)CO)C(=O)c2cc(NS(=O)(=O)c3cn(C)cn3)ccc2O[C@@H](C)CCCCO[C@H]1CN(C)S(=O)(=O)c1cn(C)cn1,1.43%
17,COc1cccc(S(=O)(=O)N2C[C@@H](O)COC[C@H]3O[C@@H](CC(=O)N4CCOCC4)CC[C@@H]32)c1,2.85%
18,O=C(Nc1ccc(F)cc1)N1C[C@H]2[C@@H](c3ccccc31)[C@@H](CO)N2Cc1cocn1,94.8% (active)
